In the library only some 3.7% were active in any assay of this set; here they are far more common.
NS3 helicase inh: HCV NS3 helicase inhibition; NS3 helicase DNA unwinding, Cy5 molecular beacon fluorescence; inhibition, % at 10.9 µM; actives 0.56% (n = 290,000);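 active means inhibition above the mean of all tested compounds plus 3 SD, set per campaign, cut at about 35% in these data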;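 further: 0% = DMSO wells and 100% = thioflavine S control wells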
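Measured by: Cy5 fluorescence, 0 and 60 min reads / Assay system: NS3 helicase fragment of HCV / Control set: low DMSO, high thioflavine S at 110 µM / Times: 1 h reaction at 25 °C, ATP-initiated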
TAAR1 antagonist: antagonists of human TAAR1. CHO RD-HGA16 TAAR1, Fluo-8 calcium fluorescence, antagonist. actives 1.5% (n = 360,000). AID 624466. inhibition, % at 3 µM;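 active means inhibition above a per-plate cutoff, the mean inhibition of test compounds on that plate plus 3 SD, cut at about 49% in these data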;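 further: 0% = DMSO plus EC80 beta-PEA response and 100% = DMSO alone without agonist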
Target sequence (Q96RJ0 whole entry, looked up): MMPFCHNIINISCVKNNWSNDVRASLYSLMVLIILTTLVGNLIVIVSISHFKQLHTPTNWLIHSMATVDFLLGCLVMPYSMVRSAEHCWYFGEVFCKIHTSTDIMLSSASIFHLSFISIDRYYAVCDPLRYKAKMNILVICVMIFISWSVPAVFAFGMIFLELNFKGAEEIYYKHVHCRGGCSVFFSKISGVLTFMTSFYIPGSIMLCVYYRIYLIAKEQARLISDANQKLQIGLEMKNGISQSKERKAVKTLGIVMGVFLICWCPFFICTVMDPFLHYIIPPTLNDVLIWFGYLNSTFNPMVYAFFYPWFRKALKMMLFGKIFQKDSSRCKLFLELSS
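System: RD-HGA16 CHO cells with stable hTAAR1 and Gα16 | Probe or stimulus: EC80 β-phenethylamine stimulus | Dosing: 3 µM, single point | Times: Dye loading 75 min at 37 °C, then 30 min room temperature | Measured by: Fluo-8 calcium-sensitive fluorescence | Read-out basis: % inhibition of agonist calcium response | Replicates: n of 1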
TAAR1 agonist: human TAAR1 agonism | Q96RJ0 | CHO RD-HGA16 TAAR1, Fluo-8 calcium fluorescence; vehicle wells 0%, saturating PEA agonist 100% | activation, % at 3 µM | actives 0.99% (n = 360,000);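 active means activation above the mean activation of all test compounds in the run plus 3 SD, cut at about 38% in these data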
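Signal – calcium-sensitive Fluo-8 signal, excitation 470-495, emission 515-575 nm · System – RD-HGA16 (CHO) cells co-expressing Gα16 and hTAAR1 · Incubation – 17-24 h seeding, 75 min 37 °C dye, 30 min RT · Compound dosing – 3 µM single concentration · Repeats – no replicates (n 1)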
HCV core dimer: blocks dimerization of HCV core protein. TR-FRET GST/Flag-core106 dimerization, 1536-well. inhibition, % at 5 µM. actives 0.33% (n = 300,000). AID 1899;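 active means inhibition above the mean of all tested compounds plus 3 SD, set per screening campaign, cut at about 45% in these data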
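Material: GST/Flag-tagged HCV core106 proteins. Incubation: 4 h, 22.5 °C incubation. Read-out basis: inhibition (%) from 671 over 617 nm ratio. Measured by: TR-FRET, excitation 340 nm, emission 617 and 671 nm.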
rCAG binder: molecules binding r(CAG) RNA repeats; AID 651821; actives 1.3% (n = 370,000); r(CAG) RNA repeat, TO-PRO-1 dye displacement fluorescence; inhibition, % at 3 µM;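 active means inhibition above the plate cutoff, the mean of all test compounds on that plate plus 3 SD, cut at about 35% in these data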;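 further: 0% = DMSO alone and 100% = 100 µM mitoxantrone as full dye displacement; higher means more dye released from RNA so lower well fluorescence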
rCAG binder conf: r(CAG) RNA repeat binding, confirmation; actives 70% (n = 4,300); shares compounds with rCAG binder; inhibition, % at 3 µM; TO-PRO-1 dye displacement fluorescence;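 active means inhibition above a per-plate cutoff, the mean inhibition of sample wells plus 3 SD, cut at about 35% in these data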;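 further: loss of TO-PRO-1 fluorescence as compound displaces dye from 1x1 AA loop RNA; 0% = DMSO only wells and 100% = 100 µM mitoxantrone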
dCAG dye counter: disrupts DNA CAG TO-PRO-1 complex, flagging rCAG hits; actives 94% (n = 4,300); inhibition, % at 3 µM; d(CAG) DNA oligo TO-PRO-1 dye displacement, fluorescence; shares compounds with rCAG binder;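 active means inhibition above its plate's cutoff, the mean test-well inhibition plus 3 SD, cut at about 4.8% in these data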;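 further: 0% = DNA dye mix with DMSO and 100% = 100 µM mitoxantrone; hits displace the dye from DNA and so lower well fluorescence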
dCAG dye DR: DNA CAG dye complex inhibition, dose response counter-screen | shares compounds with rCAG binder | DNA CAG/GTC duplex TO-PRO-1 dye displacement fluorescence | IC50, µM | actives 20% (n = 250); in the data active means IC50 below about 10 µM
Starred values were filed as active, the others as inactive; i = inactive; . = no result given.

SMILES | NS3 helicase inh | TAAR1 antagonist | TAAR1 agonist | HCV core dimer | rCAG binder | rCAG binder conf | dCAG dye counter | others
N#Cc1ccc(OCCCN2CCC(C(O)(C3=CCCC3)c3ccccc3)CC2)cc1 (stereo not drawn) | . | 3 | 19 | . | 0 | . | .
O=C(Cc1ccc(Cl)cc1)NN1C(=O)c2ccccc2C1=O | -4 | -9 | 9 | 5 | 4 | . | .
CSc1ccc(CCNC(=O)c2cc(-c3ccccc3)c(N3CCOCC3)s2)cc1 | -28 | 30 | 2 | 10 | 7 | . | .
Cc1ccc(-c2nn(-c3ccccc3)cc2C=C2SC(=S)N(CCS(=O)(=O)O)C2=O)cc1 | . | -6 | 1 | . | 87* | 94* | 77*
CCc1ccccc1NC(=O)N1CCCc2ccccc21 | -8 | -16 | 0 | . | 2 | . | .
O=C(O)c1ccc(N/N=C/c2cn(Cc3ccccc3F)c3ccccc23)cc1 | 19 | 32 | 12 | -2 | 78* | 81* | 45*
CCCC(=O)N1CCC(C(=O)NC2CCCc3ccccc32)CC1 (stereo not drawn) | . | . | . | . | 2 | . | .
O=C1OC(c2cccs2)=N/C1=C\c1ccc(-c2cccc(Cl)c2)o1 | 31 | 11 | 4 | 21 | 49* | 40* | 12* | dCAG dye DR=>30
Clc1ccccc1OCc1nnc(-c2ccccc2Br)o1 | -2 | 15 | 6 | 12 | 6 | . | .
O=C(O)c1ccccc1-c1ccccc1C(=O)Nc1ccc(F)cc1 | 3 | 8 | 2 | -2 | 4 | . | .
CCCn1c(C)c(CC(=O)Nc2ccc(N(C)c3ccccn3)cc2)c2ccccc21 | . | 4 | -3 | . | 5 | . | .
Fc1ccc(-c2cc(-c3nnc4sc(Cc5cccs5)nn34)[nH]n2)cc1 | . | . | . | . | 21 | . | .
CCCc1cc(=O)[nH]c(Nc2ccc(Cl)cc2)n1 | 16 | 24 | 25 | -5 | 41* | 9 | 10*
CCn1c(C)nc2cc(C(=O)NNC(=S)Nc3ccc(Cl)cc3Cl)ccc21 | 1 | 1 | 0 | -8 | 58* | 49* | 16*
CCC1(c2ccccc2)NC(=O)N(CC(=O)N2CCc3ccccc32)C1=O (stereo not drawn) | . | 8 | 19 | . | 4 | . | .
O=C(Nc1ccc(Cl)c(Cl)c1)Nc1ccccc1C(=O)O | 2 | 23 | 15 | -1 | 61* | 51* | 11* | dCAG dye DR=>30
Nc1c(C(=O)O)sc2nc(-c3ccccc3)cc(-c3ccc(Cl)cc3)c12 | 21 | 11 | -1 | 20 | 76* | 71* | 37*
C=CCOc1ccc(C=NNc2ccc(S(=O)(=O)Nc3ccccc3C(=O)O)cc2[N+](=O)[O-])cc1OC | . | 6 | 0 | . | 37* | 95* | 80*
O=C(NN=Cc1cc(Br)c(O)c(Br)c1)c1ccccc1NS(=O)(=O)c1cccs1 | . | 4 | 1 | . | 40* | 35* | 10*
COC(=O)[C@]12C[C@H](CC(=O)N3CCCC3)C(=O)N(Cc3ccc(Cl)cc3Cl)C1=C[C@H](C1CCCC1)O[C@@H]2C | . | . | . | . | 7 | . | .
O=c1[nH]c2ccc(S(=O)(=O)N3CCC(Cc4ccccc4)CC3)cc2o1 | -2 | 30 | 4 | 12 | 48* | 46* | 14*
CC(C)c1nn2c(N)c(/C=C3\C=Nc4ccccc43)c(=O)nc2s1 | 2 | 18 | 5 | 5 | 40* | 41* | 10*
O=C(CSc1nc2cc(C(=O)O)ccc2c(=O)n1-c1ccc(F)cc1)Nc1ccc(F)c(F)c1F | 13 | -2 | 1 | 11 | 39* | 15 | 3
CN1C(=O)[C@@]2(O[C@H]3C=CC=CN3C3=C2C(=O)CCC3)c2cccc(Br)c21 | . | -19 | 5 | . | 9 | . | .
COc1cccc(/C=C2\SC(=S)N(C(Cc3ccccc3)C(=O)O)C2=O)c1 (stereo not drawn) | -7 | 16 | 12 | 12 | 69* | 78* | 31* | dCAG dye DR=i
SMILES | NS3 helicase inh | TAAR1 antagonist | TAAR1 agonist | HCV core dimer | rCAG binder | rCAG binder conf | dCAG dye counter | others
O=C(CCCN1C(=O)/C(=C/c2ccccc2)SC1=S)Nc1ccc(C(=O)O)c(O)c1 | 4 | -13 | 3 | 5 | 83* | 80* | 36*
COc1ccc(C2CC(c3ccccc3)=NN2c2ccccc2)c(C(=O)O)c1OC (stereo not drawn) | -16 | 11 | -1 | -4 | 46* | 59* | 16*
COc1ccc(-c2nn(-c3ccccc3)cc2/C=N/NC(=O)c2ccc3c(c2)OCO3)cc1 | -4 | . | . | 33 | . | . | .
COC(=O)[C@@]12CCCCC=C1N(CCc1ccc(Cl)cc1)C(=O)[C@H]2CC(=O)NCCC(C)C | . | . | . | . | 3 | . | .
CC(C)Sc1nc2c([nH]1)c(=N)ncn2Cc1ccccc1 | -6 | 15 | -1 | -2 | 1 | . | .
CCOC(=O)[C@@]12CCCC3=C1N(CCC3)C(=O)[C@H]2CC(=O)NCc1cccc2ccccc12 | . | . | . | . | 2 | . | .
COc1ccc(C[N+]2=C(N)N[C@@]3(C=C(C)Cn4c(=O)n(-c5ccccc5)c(=O)n43)C2)c(OC)c1 | . | . | . | . | 10 | . | .
COc1ccc(C2=NN(c3ccc(C(=O)O)cc3)C(c3ccc(OC)c(OC)c3)C2)cc1 (stereo not drawn) | -13 | 7 | 5 | 14 | 39* | 49* | 14*
CCc1nnc(NS(=O)(=O)c2ccc(N=Cc3c(C)[nH]n(-c4ccc(C)c(C)c4)c3=O)cc2)s1 | 9 | 9 | -2 | 13 | 55* | 85* | 57*
Cc1ccc(S(=O)(=O)Nc2ccc(-c3nc4ccc(C)cc4s3)cc2)cc1 | 7 | 14 | 4 | 6 | 35* | 28 | 12*
O=C(NC1CCCCN(Cc2ccc(Cl)cc2)C1=O)c1ccc(COc2ccccc2)cc1 (stereo not drawn) | . | . | . | . | 11 | . | .
CCOc1ccc(/C=N/NC(=O)c2cc(-c3ccccc3)nc3ccccc23)cc1O | -7 | 44 | 8 | -1 | 14 | . | .
NC(=S)NN=Cc1ccc(-c2ccc(S(=O)(=O)Nc3ncccn3)cc2)o1 | . | -12 | 0 | . | 30 | . | .
O=S(=O)(Nc1nc(-c2ccccc2)cs1)c1cc(Cl)ccc1Cl | 33 | -7 | -2 | 16 | 80* | 73* | 38*
CCOc1cc(/C=N/NC(=O)c2cc(C)n(-c3ccc(F)cc3)c2C)ccc1O | 11 | -1 | -5 | 13 | 17 | . | .
Cc1[nH]n(-c2ccccc2)c(=O)c1N=Nc1ccccc1O | -5 | 36 | 14 | . | 40* | 27 | 13*
